Measurements from article PMC4472004 (Molecular cancer therapeutics, 2014).

Assays:
[1] = biological target: PSMA receptor on PC3pip cells (Homo sapiens, UniProt Q04609); assay: Competitive binding assay
In short: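 PC3pip cells (PSMA-transduced PC3; RPMI-1640 with 2 mmol/L L-glutamine and 10% FBS, 37°C, 5% CO2), 5 × 10^5 per tube, incubated 1 h at 37°C with varying test compound concentrations plus 12 nmol/L [3H]-methyl-cysteine urea PSMA radioligand. Cells pelleted at 3,000 × g for 5 min at 4°C and washed 3× with cold PBS. Bound radioactivity by scintillation counting; IC50 from curve fitting.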

PC3pip tumors = assay: In vivo NIR imaging; design: species or system mice; conditions: coinjection; up to 1,000-fold excess of Cys-CO-Glu or PSMA-1; 100-fold excess of ZJ-MCC-Ahx-YYYG

Sequence of PSMA receptor on PC3pip cells (Q04609 whole entry): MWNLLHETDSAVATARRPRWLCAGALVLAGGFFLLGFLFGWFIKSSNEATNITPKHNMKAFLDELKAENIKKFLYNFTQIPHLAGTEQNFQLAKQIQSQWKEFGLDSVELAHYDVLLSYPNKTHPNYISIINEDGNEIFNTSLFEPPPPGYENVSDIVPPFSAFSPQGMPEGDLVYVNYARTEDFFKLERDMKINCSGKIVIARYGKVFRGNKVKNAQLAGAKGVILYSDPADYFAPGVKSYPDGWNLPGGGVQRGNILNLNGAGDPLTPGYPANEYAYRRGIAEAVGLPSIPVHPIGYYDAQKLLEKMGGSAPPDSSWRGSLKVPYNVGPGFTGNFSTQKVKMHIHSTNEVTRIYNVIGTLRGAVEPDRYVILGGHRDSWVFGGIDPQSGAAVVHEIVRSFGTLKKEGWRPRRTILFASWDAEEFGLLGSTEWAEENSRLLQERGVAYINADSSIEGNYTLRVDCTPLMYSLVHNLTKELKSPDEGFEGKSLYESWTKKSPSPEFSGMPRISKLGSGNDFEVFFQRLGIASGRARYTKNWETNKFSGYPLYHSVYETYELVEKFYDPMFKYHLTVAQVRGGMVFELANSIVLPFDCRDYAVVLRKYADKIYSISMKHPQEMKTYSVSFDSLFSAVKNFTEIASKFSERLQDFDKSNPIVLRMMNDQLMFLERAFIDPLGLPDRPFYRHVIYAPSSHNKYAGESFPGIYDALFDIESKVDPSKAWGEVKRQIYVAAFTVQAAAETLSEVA

Row | IC50 [1] [nM] | Compound | binding affinity better than the parent ligand Cys-CO-Glu ([1]; ratio of IC50 values) [fold] | effectiveness as in vivo competitor of the PSMA-1–NIR probes (PC3pip tumors)
1 | – | Glu-CO-Glu'-Amc-Ahx-Glu-Glu-Glu-Lys-NH2 [PSMA-1] | 4.3 | unable to achieve effective competition
2 | 9.93 ± 0.07 | NCCCC[C@H](NC(=O)N[C@@H](CCC(=O)O)C(=O)O)C(=O)O [Cys-CO-Glu, (S)-2-(3-((S)-5-amino-1-carboxypentyl)ureido)pentanedioic acid] | – | unable to achieve effective competition
